Laboratory results taken from ChEMBL document CHEMBL4342471, “Discovery of Thieno[2,3-d]pyrimidine-Based Hydroxamic Acid Derivatives as Bromodomain-Containing Protein 4/Histone Deacetylase Dual Inhibitors Induce Autophagic Cell Death in Colorectal Carcinoma Cells” (J Med Chem, 2020).
Active and inactive are the calls of the source. No cut-off for these calls is given here.

What was measured:
[1] = test system: HCT-116; test: Antitumor activity against human HCT116 cells xenografted in BALB/cAnNCrl mouse assessed as average tumor growth inhibition at 15 to 30 mg/kg, po administered on day 1 to day 19 relative to control; format: functional
Method in brief: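 HCT-116 xenografts in mice were given the test agent orally at 15 or 30 mg/kg, with a saline control group, over 19 days. Tumor volume was followed during treatment and tumors were weighed at the end. Body weight was monitored. Inhibition is expressed as treatment-to-control (T/C) ratio.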

[2] = test system: HCT-116; test: Induction of apoptosis in human HCT116 cells assessed as late apoptotic cells at 0.5 uM by Annexin-V FITC/propidium iodide staining-based flow cytometry (reference value: 3.51 %); format: functional
[3] = test system: HCT-116; test: Antitumor activity against human HCT116 cells xenografted in BALB/cAnNCrl mouse assessed as increase in TUNEL positive apoptotic nuclei in tumor tissue at 15 to 30 mg/kg, po administered on day 1 to day 19 measured on day 19 by TUNEL assay; format: functional, organism-based
Method in brief: (§1)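 HCT-116 xenograft mice were dosed orally at 15 or 30 mg/kg, or 30 mg/kg for reference agents, for 19 days, with vehicle or saline controls. Tumor sections were stained for Ki-67, c-Myc, Ac-H3, BRD4, LC3-II, LIFR and p-STAT3 by immunohistochemistry, and TUNEL staining was used as the apoptosis marker.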

[4] = Half life in Sprague-Dawley rat at 30 mg/kg, po measured up to 1440 mins by UPLC-QTOF/MS analysis; format: ADME, organism-based; settings: in vivo
[5] = test system: HCT-116; test: Induction of apoptosis in human HCT116 cells assessed as viable cells at 0.2 uM by Annexin-V FITC/propidium iodide staining-based flow cytometry (reference value: 93.4 %); format: functional; settings: read-out: Activity
[6] = test system: HCT-116; test: Induction of cell cycle arrest in human HCT116 cells assessed as cell accumulation at sub-G1 phase at 0.2 to 0.5 uM by flow cytometry; format: functional, cell-based
Method in brief: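 HCT-116 cells treated at 0.2 or 0.5 μM were analysed for cell cycle by flow cytometry, with the sub-G1 population scored.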

[7] = molecular target: T1, Bromodomain-containing protein 4 (Homo sapiens, UniProt O60885); test: Inhibition of BRD4 in human HCT116 cells assessed as induction of autophagic vacuole formation in cytoplasm at 0.5 uM measured after 24 hrs by transmitted electron microscopy; format: cell-based
Method in brief: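 HCT-116 cells were incubated with 0.5 μM compound for 24 hours, fixed, and imaged by transmission electron microscopy for cytoplasmic autophagic vacuoles.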

[8] = species on record: Homo sapiens; test: Inhibition of BRD4/HDAC in human HCT116 cells assessed as increase in caspase 3 cleavage at 0.2 to 0.5 uM measured after 24 hrs by Western blot analysis; format: cell-based
[9] = species on record: Homo sapiens; test: Inhibition of BRD4/HDAC in human HCT116 cells assessed as increase in OSM mRNA level at 0.5 uM after 24 hrs by RT-PCR analysis; format: cell-based
Method in brief: (§2)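 HCT-116 cells incubated 24 h with test agent (0.5 µM, 2.0 µM or 10 µM depending on compound); IL6, OSM, LIF and CTF1 mRNA levels then quantified.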

[10] = molecular target: T1, Bromodomain-containing protein 4; test: Inhibition of human recombinant His-tagged BRD4 BD1 domain using H-SGRGK(Ac)GGK(Ac)GLGK-(Ac)GGAK(Ac)RHRK(Biotin)-OH as substrate preincubated with enzyme for 30 mins followed by substrate addition measured after 30 mins by AlphaScreen assay
[11] = test system: HCT-116; test: Cytotoxicity against human HCT116 cells assessed as reduction in cell viability at 0.5 uM incubated for 24 to 48 hrs in presence of 500 uM type 3 PI3K inhibitor, 3-MA by MTT assay; format: functional, cell-based
Method in brief: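 HCT-116 viability was read by MTT after treatment with 0.5 μM compound, with or without the autophagy inhibitor 3-MA at 500 μM.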

[12] = Toxicity in BALB/cAnNCrl mouse xenografted with human HCT116 cells assessed as effect on lung morphological changes at 15 to 30 mg/kg, po administered on day 1 to day 19 measured on day 19 by hematoxylin and eosin staining based assay; format: organism-based; settings: in vivo
Method in brief: (§3)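 HCT-116 xenograft mice dosed orally at 15 or 30 mg/kg for 19 days, saline as vehicle control; body weights tracked, and main organs sectioned and H&E-stained at study end.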

[13] = molecular target: T1, Bromodomain-containing protein 4; test: Inhibition of BRD4 in human HCT116 cells assessed as induction of autophagy by measuring upregulation of beclin1 expression at 0.2 to 0.5 uM measured after 24 hrs by Western blot analysis; format: cell-based
[14] = AUC (0 to infinity) in Sprague-Dawley rat at 30 mg/kg, po measured up to 1440 mins by UPLC-QTOF/MS analysis; format: ADME, organism-based; design: dose 30 mg/kg, route oral, time infinity; settings: in vivo
[15] = Toxicity in BALB/cAnNCrl mouse xenografted with human HCT116 cells assessed as effect on body weight at 15 to 30 mg/kg, po administered on day 1 to day 19 […]; format: organism-based; settings: in vivo; method in brief: as §3
[16] = molecular target: Bromodomain-containing protein 2 (Homo sapiens, UniProt P25440); test: Inhibition of human recombinant His-tagged BRD2 BD2 domain expressed in Escherichia coli BL21(DE3)-R3-pRARE2 cells by AlphaScreen assay
[17] = molecular target: Polyamine deacetylase HDAC10 (Homo sapiens, UniProt Q969S8); test: Inhibition of HDAC10 (unknown origin) using biotinylated histone H3 KAc peptide (1 to 21 residues) as substrate by HTRF assay
[18] = test system: HCT-116; test: Induction of apoptosis in human HCT116 cells assessed as early apoptotic cells at 0.5 uM by Annexin-V FITC/propidium iodide staining-based flow cytometry (reference value: 2.8 %); format: functional
[19] = species on record: Homo sapiens; test: Inhibition of BRD4/HDAC in human HCT116 cells assessed as increase in CTF1 mRNA level at 0.5 uM after 24 hrs by RT-PCR analysis; format: cell-based; method in brief: as §2
[20] = Toxicity in BALB/cAnNCrl mouse xenografted with human HCT116 cells assessed as effect on spleen morphological changes at 15 to 30 mg/kg, po administered on day 1 to day 19 measured on day 19 by hematoxylin and eosin staining based assay; format: organism-based; settings: in vivo; method in brief: as §3
[21] = molecular target: T1, Bromodomain-containing protein 4; test: Inhibition of BRD4 in human HCT116 cells assessed as induction of autophagy by measuring LC3-I cleavage to LC3-II at 0.5 uM measured after 24 hrs by Western blot analysis; format: cell-based
Method in brief: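 HCT-116 cells were treated for 24 hours with 0.5 μM, 2.0 μM or 10 μM agents. LC3 (LC3-I to LC3-II conversion) and p62 were then detected by western blot.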

[22] = test system: Mus musculus; test: In vivo inhibition of HDAC in BALB/cAnNCrl mouse xenografted with human HCT116 cells assessed as increase in acetylated histone H3 level in tumor tissue at 15 to 30 mg/kg, po administered on day 1 to day 19 measured on day 19 by immunohistochemical analysis; format: functional, organism-based; method in brief: as §1
[23] = test system: HCT-116; test: Induction of apoptosis in human HCT116 cells assessed as apoptotic cells at 0.5 uM by Annexin-V FITC/propidium iodide staining-based flow cytometry (reference value: 6.3 +/- 0.4 %); format: functional

Polyamine deacetylase HDAC10, sequence (Q969S8 whole entry, the tested form may be a part): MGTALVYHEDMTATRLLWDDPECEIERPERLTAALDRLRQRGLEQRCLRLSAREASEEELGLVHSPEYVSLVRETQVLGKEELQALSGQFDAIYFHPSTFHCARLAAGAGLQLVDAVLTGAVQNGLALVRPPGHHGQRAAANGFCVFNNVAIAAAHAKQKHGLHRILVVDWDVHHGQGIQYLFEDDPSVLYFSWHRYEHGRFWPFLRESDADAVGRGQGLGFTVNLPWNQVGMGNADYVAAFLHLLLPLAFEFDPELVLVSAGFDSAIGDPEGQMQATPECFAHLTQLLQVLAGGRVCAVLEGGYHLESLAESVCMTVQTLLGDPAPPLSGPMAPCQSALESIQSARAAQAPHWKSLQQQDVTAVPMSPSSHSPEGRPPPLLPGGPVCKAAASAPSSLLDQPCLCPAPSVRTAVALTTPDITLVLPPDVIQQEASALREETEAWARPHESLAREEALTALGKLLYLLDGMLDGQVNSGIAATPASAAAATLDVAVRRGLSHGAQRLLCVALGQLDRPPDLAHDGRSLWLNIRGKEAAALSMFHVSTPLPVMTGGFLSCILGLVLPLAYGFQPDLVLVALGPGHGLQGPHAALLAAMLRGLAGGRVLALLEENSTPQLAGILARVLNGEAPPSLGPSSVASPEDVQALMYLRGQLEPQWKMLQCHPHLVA
Bromodomain-containing protein 2, sequence (P25440 whole entry, the tested form may be a part): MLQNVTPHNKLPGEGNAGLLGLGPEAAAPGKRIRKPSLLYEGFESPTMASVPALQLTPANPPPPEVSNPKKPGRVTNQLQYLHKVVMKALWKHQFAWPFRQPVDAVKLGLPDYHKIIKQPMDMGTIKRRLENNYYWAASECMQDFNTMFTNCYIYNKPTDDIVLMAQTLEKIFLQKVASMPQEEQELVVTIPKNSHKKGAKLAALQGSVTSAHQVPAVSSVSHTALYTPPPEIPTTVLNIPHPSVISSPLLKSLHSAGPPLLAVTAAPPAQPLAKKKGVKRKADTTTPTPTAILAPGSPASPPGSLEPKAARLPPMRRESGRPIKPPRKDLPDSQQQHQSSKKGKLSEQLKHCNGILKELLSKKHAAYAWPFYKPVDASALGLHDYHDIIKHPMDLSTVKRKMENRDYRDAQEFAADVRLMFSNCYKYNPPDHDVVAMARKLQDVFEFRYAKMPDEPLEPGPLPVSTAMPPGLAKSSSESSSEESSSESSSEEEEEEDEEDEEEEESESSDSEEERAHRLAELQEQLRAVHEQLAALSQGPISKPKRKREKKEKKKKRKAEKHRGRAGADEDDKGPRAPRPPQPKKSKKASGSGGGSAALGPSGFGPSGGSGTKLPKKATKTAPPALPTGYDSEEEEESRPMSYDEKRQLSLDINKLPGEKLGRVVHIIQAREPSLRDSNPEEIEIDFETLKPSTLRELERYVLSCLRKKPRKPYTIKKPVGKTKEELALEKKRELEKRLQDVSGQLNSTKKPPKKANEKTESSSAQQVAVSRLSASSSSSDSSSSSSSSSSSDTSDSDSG

Cc1cc(-c2nc3sc4c(c3c(=O)[nH]2)CCN(C)C4)cc(C)c1OCCCCCC(=O)NO
growth inhibition (GI) [1]: 68.8% | Activity [2]: 35.8% | Activity [3]: Active | half-life [4]: 4.8 h | viability at 0.2 µM [5]: 61.7% | Activity [6]: Active | inhibition [7]: Active | inhibition [8]: Active | inhibition [9]: Active | IC50 [10]: 1.1 µM | Activity [11]: inactive | Activity [12]: Non-Toxic | inhibition [13]: Active | AUC(0-inf) [14]: 63300 ng·h/mL | Activity [15]: Non-Toxic | IC50 [16]: > 20 µM | IC50 [17]: 0.923 µM | Activity [18]: 9.54% | inhibition [19]: Active | Activity [20]: Non-Toxic | inhibition [21]: Active | inhibition [22]: Active | Activity [23]: 45.3%
